Compound activity as filed in PubChem.
A selection: hits, their analogues and other compounds. The true share with any hit is near 1.8%.
TbMetRS inhib: T. brucei MetRS inhibitors, primary screen, biochemical, luminescence | methionyl-tRNA synthetase (Trypanosoma brucei brucei) | purified T. brucei MetRS, ATP depletion, Kinase-Glo luminescence | inhibition, % at 11.9 µM | AID 624268, 2012 | 360,000 compounds, 0.4% hits;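 active = inhibition above a per-plate cutoff of the control wells' mean inhibition plus 3 SD, cut at about 5.5% in these data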;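 note: 0% = DMSO wells median and 100% = median of wells with control inhibitor compound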
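Measured by: Kinase-Glo luciferase luminescence reporting remaining unconsumed ATP. Material: purified T. brucei MetRS enzyme. Doses: 11.9 µM compound single dose, 0.9% DMSO. Medium: HEPES buffer containing pyrophosphatase, BSA, spermine, DTT. Times: 15 min preincubation, 2 h reaction, all 25 °C. Reagent: methionine, ATP and bulk E. coli tRNA.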
PHOSPHO1 inh: PubChem AID 1565; Phosphoethanolamine/phosphocholine phosphatase (Homo sapiens), Q8TCT1; recombinant PHOSPHO1, absorbance phosphatase assay; inhibition, % at 13.3 µM; 290,000 compounds, 1.1% hits; in the data active = inhibition above about 60%
A3G deaminase: APOBEC3G DNA deaminase inhibitors, primary screen, biochemical, fluorescence, single-stranded DNA substrate, uHTS; DNA dC->dU-editing enzyme APOBEC-3G (Homo sapiens), Q9HC16; recombinant A3G, ssDNA deamination FAM/TAMRA fluorescence; inhibition, % at 20 µM; 330,000 compounds, 0.28% hits; AID 493012, 2011;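 active = inhibition of at least 40% at 20 µM, with no more than 30% in the related APOBEC3A deaminase screen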;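 note: plate controls were DMSO wells with A3G for no effect and wells lacking A3G enzyme for full effect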
A3A deaminase: APOBEC3A ssDNA deaminase inhibitors, primary screen, selectivity assay for APOBEC3G inhibitor project, biochemical, FAM/TAMRA oligo cleavage fluorescence | inhibition, % at 20 µM | 330,000 compounds, 0.41% hits | DNA dC->dU-editing enzyme APOBEC-3A (Homo sapiens), P31941 | recombinant A3A, FAM/TAMRA ssDNA deamination fluorescence;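 active = at least 40% inhibition at 20 µM here, with at most 30% in a related deaminase screen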;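 note: plate controls were A3A with DMSO for no effect and wells lacking A3A enzyme for full effect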
p-CIP stab down: p/CIP-EGFP fusion destabilizers, primary screen, fluorescence, F442A cells. 290,000 compounds, 0.01% hits. decrease of EGFP signal, % at 10 µM. Q05BA5. AID 1984, 2009. 16 h;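 active = EGFP signal decrease of at least 30% at 10 µM or well 3 SD below plate mean, unless failing retest; inactive = the rest, including hits failing retest or dose response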
TbMetRS confirm: T. brucei MetRS inhibitors, confirmation, biochemical, luminescence; shares compounds with TbMetRS inhib; T. brucei MetRS enzyme, luminescence (ATP depletion); inhibition, % at 11.9 µM; 1,400 compounds, 93% hits; AID 624412, 2012; in the data active = inhibition above about 7%
Jurkat tox: Jurkat T cell cytotoxicity, cytotoxicity control for T. brucei MetRS inhibitor project, luminescence, high throughput; inhibition, % at 8.3 µM; 1,400 compounds, 12% hits; Jurkat cells viability, ATP luminescence; shares compounds with TbMetRS inhib; in the data active = inhibition above about 15%;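 note: 0% = vehicle and 100% = reference inhibitor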
TbMetRS FP orth: T. brucei MetRS inhibitors, orthogonal assay for T. brucei MetRS inhibitor project, biochemical, fluorescence polarization | shares compounds with TbMetRS inhib | purified T. brucei MetRS | inhibition, % at 11.9 µM | 1,400 compounds, 44% hits | AID 651607, 2012; in the data active = inhibition above about 17%;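 note: 0% = vehicle wells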
Numbers without * were called inactive; . = not tested or not shown.

SMILES	TbMetRS inhib	PHOSPHO1 inh	A3G deaminase	A3A deaminase	p-CIP stab down	TbMetRS confirm	Jurkat tox	TbMetRS FP orth
N#CC1=C(N)Oc2cc(N)ccc2C1c1cc(Br)cs1 (stereo not given)	43.4*	30.5	-3.7	3.4	-10.5	3.0	56.2*	11.1
COc1ccc(C2(NC(C)=O)CCN(Cc3cccnc3)CC2)cc1	0.1	35.7	-3.0	-2.8	6.7	.	.	.
O=C(Nc1cccc(-c2nc3ccccc3[nH]2)c1)c1ccco1	5.7*	8.6	-6.4	-4.2	-14.0	8.8*	6.6	15.5
CC(Oc1ccccc1F)C(=O)NNC(=O)c1ccc(-n2cncn2)c([N+](=O)[O-])c1 (stereo not given)	5.4	.	.	.	.	.	.	.
O=C(CN1CCN(c2ccccc2F)CC1)c1c[nH]c2ccc(F)cc12	10.7*	19.1	1.1	-0.2	8.7	17.4*	-10.3	2.3
CCCCn1c(NS(=O)(=O)c2ccc(C)cc2)c(S(=O)(=O)c2ccccc2)c2nc3ccccc3nc21	8.7*	-1.4	.	.	-3.0	8.9*	-0.3	5.7
CCc1nnc(NC(=O)CSc2nnc(Cc3ccccc3)n2Cc2ccccc2)s1	-0.3	31.2	-6.3	-1.1	-5.6	.	.	.
COc1cc(CNc2nc3ccccc3[nH]2)cc(OC)c1OC	15.8*	2.5	-3.2	0.9	14.0	31.8*	11.0	8.8
Cc1cccnc1NC(=O)C(c1ccccc1)c1ccccc1	-0.5	35.9	-4.3	-2.0	-14.2	.	.	.
COc1ccc(-c2cc(C(F)(F)F)nc(S(=O)(=O)CCCC(=O)Nc3cccc(O)c3)n2)cc1OC	0.1	-24.8	-8.7	-0.6	2.0	.	.	.
CSc1ccc(CN(C)C(=O)c2cc(Cl)c3c(c2)OCCO3)cc1	0.7	-4.0	-5.7	1.1	-2.2	.	.	.
COc1cc(OC)c(C(=O)Nc2cc(S(=O)(=O)N3CCOCC3)ccc2N2CCN(C)CC2)cc1OC	0.1	.	.	.	.	.	.	.
O=C1C2C3C=CC(C4CC34)C2C(=O)N1c1ccc2c(c1)OCO2 (stereo not given)	-2.5	-20.0	-3.8	-1.1	1.0	.	.	.
O=C1[C@@H]2Cc3c([nH]c4ccccc34)C(c3cccc([N+](=O)[O-])c3)N2C(=O)CN1C1CCN(Cc2ccccc2)CC1 (stereo not given in full)	91.3*	.	4.0	-3.3	-5.5	94.2*	0.4	74.3*
O=C(CCCn1c(=S)[nH]c2cc3c(cc2c1=O)OCO3)N1CCN(c2ccc(Cl)cc2)CC1	8.3*	53.6	-6.6	1.5	-15.3	69.8*	2.2	34.9*
O=C(NNS(=O)(=O)c1ccccc1[N+](=O)[O-])c1cc2ccccc2cc1O	34.0*	26.5	-5.2	-2.5	0.4	48.8*	2.0	24.3*
COC(=O)c1sc(N2C(=O)C(=O)/C(=C(/O)c3ccccc3)C2c2ccco2)nc1C (stereo not given)	0.1	-3.4	-0.7	3.4	-4.7	.	.	.
O=C1COc2ccc(C(=O)CSc3nnc(NCc4ccccc4)s3)cc2N1	8.7*	5.0	-5.6	-5.9	0.5	13.1*	1.7	14.3
O=C(NCc1nc2ccccc2[nH]1)C1=C[C@@H](c2ccc(Br)cc2)C[C@@H](OCc2ccc(CO)cc2)O1	78.6*	34.6	-2.0	1.3	-10.8	101.4*	3.9	84.1*
C[C@H](CO)N1C[C@H](C)[C@@H](CN(C)S(=O)(=O)c2ccc(Cl)cc2)Oc2ccc(NS(=O)(=O)c3ccccc3)cc2CC1=O	-0.2	.	14.1	0.7	.	.	.	.
O=C(NNC(=O)c1ccc(-n2cncn2)c([N+](=O)[O-])c1)c1ccc(Cl)cc1	59.5*	.	-9.0	-2.4	.	81.7*	1.1	64.7*
Cn1c(=O)c2cc(NC(=O)CCc3cccnc3)ccc2n1Cc1ccc(F)cc1	0.0	.	.	.	.	.	.	.
COc1ccccc1C(=O)Nc1cc(Cl)ccc1O	-0.3	19.2	-8.3	-1.5	5.4	.	.	.
Brc1cccc(CNc2nc3ccccc3n2CCN2CCOCC2)c1	7.5*	26.0	-5.2	-1.4	-1.3	20.3*	8.3	4.7
O=C(c1ccccc1O)N1CCOCC1	-0.6	-0.8	-5.8	-8.4	-5.0	.	.	.
SMILES	TbMetRS inhib	PHOSPHO1 inh	A3G deaminase	A3A deaminase	p-CIP stab down	TbMetRS confirm	Jurkat tox	TbMetRS FP orth
Cc1cc(NC(=O)CSc2nnc(-c3ccc(O)cc3)o2)no1	-0.4	23.7	-5.9	-9.4	3.2	.	.	.
Cc1ccc(S(=O)(=O)N(Cc2ccc(F)cc2)C(=O)N2CCN(C)CC2)cc1	0.0	.	-11.5	-3.3	.	.	.	.
O=C(CSc1nnc(Nc2ccccc2)s1)NC1CCS(=O)(=O)C1 (stereo not given)	9.4*	.	-8.6	0.4	.	27.2*	0.1	9.4
O=C(O)c1cccc(Cn2c(Cl)c(/C=N/NC(=O)c3cc4ccccc4cc3O)sc2=O)c1	5.7*	14.7	-1.4	3.6	1.5	17.8*	-0.5	33.9*
COc1ccc(CNC(=O)CN(C)S(=O)(=O)c2ccc3c(c2)OCCO3)cc1OC	-0.2	.	-4.6	-4.1	.	.	.	.
N#CC1=C(N)Oc2cc(N)ccc2C1c1cccc(Br)c1 (stereo not given)	34.1*	44.1	-3.2	4.2	-5.1	1.7	75.5*	9.6
CCC(C)[C@H](NC(=O)NCc1ccco1)C(=O)OC (stereo not given in full)	-1.3	40.9	-7.0	-3.7	-14.8	.	.	.
CCCCCCn1c(SCC(C)C)nc2c1c(=O)[nH]c(=O)n2C	-0.9	17.9	8.5	1.8	0.7	.	.	.
CCOC(=O)[C@]12CCC=C1N(Cc1ccco1)C(=O)[C@H](CC(=O)N1CCN(C(=O)C3CC3)CC1)C2	-0.1	.	.	.	.	.	.	.
Cn1nc(C(F)(F)F)c2cc(C(=O)O)sc21	0.3	40.1	-3.5	-2.3	8.8	.	.	.
O=C(CN1C(=O)NC2(CCCC2)C1=O)N1CCN(c2ccccc2O)CC1	-0.6	.	-1.5	-1.8	.	.	.	.
O=C(NCCc1nc2ccccc2[nH]1)/C(=C/c1ccc2c(c1)OCO2)NC(=O)c1ccc(Cl)cc1Cl	8.0*	9.8	-7.1	0.8	3.5	11.5*	-0.4	5.2
COc1ccc(OCC(O)CNC(=O)Nc2ccc(F)cc2)cc1 (stereo not given)	5.7*	-3.6	-4.1	-0.7	-17.2	17.6*	-6.4	15.1
COc1cc(/C=C2/C(=O)c3cccc([N+](=O)[O-])c3C2=O)c(Br)cc1O	-0.9	31.4	.	.	8.1	.	.	.
O=C(Cc1nc2ccccc2[nH]1)c1ccc([N+](=O)[O-])cc1	8.0*	47.4	-0.2	2.2	-2.9	5.8*	10.4	7.4
CC(C)(CNS(C)(=O)=O)SCc1ccc(Cl)cc1	-0.4	48.0	-8.7	-2.9	-8.2	.	.	.
O=C(NCCc1ccc(Cl)cc1)Nc1ccc(F)cc1	17.6*	11.9	-5.2	0.8	1.1	30.1*	-2.7	12.3
COc1ccc(NC(=O)CNS(=O)(=O)c2ccc(Cl)cc2)cc1	0.5	-18.3	1.8	0.5	-7.1	.	.	.
